6 compounds from ChEMBL document CHEMBL1268860, “Revision of the Structures of 1,5-Dihydroxy-3,8-epoxyvalechlorine, Volvaltrate B, and Valeriotetrate C from Valeriana jatamansi and V. officinalis” (J Nat Prod, 2010) can be followed below.

Molecules are shown by their SMILES.

What all share (type): functional, cell-based
Assay [1] deals with HCT-8. Put plainly: Cytotoxicity against human HCT8 cells after 24 hrs by MTT assay. To be noted: HCT-8, 24 h. The essentials:
(§1)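 Cell lines from ATCC, seeded at 3000 cells per well and left 24 h before exposure to a range of compound concentrations. After 24 h of exposure, MTT was added and the plates were incubated another 24 h. Viability was read as absorbance at 570 nm, and IC50 values were calculated from these readings. Paclitaxel served as the positive control.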
In general terms: Tetrazolium assays rely on reduction of a dye to a coloured formazan, in cell work by metabolically active cells.

Assay [2] in a line: Cytotoxicity against human PC3M cells after 24 hrs by MTT assay. To be noted: PC-3M. An outline of the steps: as §1
Assay [3] deals with Bel-7402. Put plainly: Cytotoxicity against human Bel7402 cells after 24 hrs by MTT assay. To be noted: Bel-7402, 24 h. An outline of the steps: as §1
For assay [4], the system named is A549. The assay is described as follows: Cytotoxicity against human A549 cells after 24 hrs by MTT assay. To be noted: A549, 24 h. The essentials:
as §1

Turning to `C=C1[C@H]2O[C@H](OCC)[C@@H]3[C@](CCl)(O2)[C@@H](OC(C)=O)C[C@]13O`, the IC50 in assay [1], in assay [2], in assay [3] and in assay [4] was over 10 µM throughout.
With `C=C1[C@H]2O[C@@H](OC)[C@@H]3[C@](CCl)(O2)[C@@H](OC(C)=O)C[C@]13O`, the half-maximal inhibitory concentration (IC50) in assay [1], in assay [2], in assay [3] and in assay [4] was over 10 µM in each case.
Regarding `C=C1[C@H]2O[C@@H](OCC)[C@@H]3[C@](CCl)(O2)[C@@H](OC(C)=O)C[C@]13O`, the concentration for half-maximal inhibition (IC50) in assay [1], in assay [2], in assay [3] and in assay [4] was over 10 µM throughout.
For the compound `C=C1[C@H]2O[C@H](OC)[C@@H]3[C@](CCl)(O2)[C@@H](OC(C)=O)C[C@]13O`, the 50% inhibitory concentration (IC50) in assay [1], in assay [2], in assay [3] and in assay [4] was over 10 µM throughout.
For `CC(=O)O[C@H]1C[C@]2(O)C(COC(=O)[C@H](OC(=O)CC(C)C)C(C)C)=CO[C@@H](OC(=O)CC(C)C)[C@@H]2[C@@]1(O)CCl` [VOLVALTRATE B], the IC50 – broadly, the concentration needed to halve the response being measured – was determined as 3.2 µM in assay [1], 2 µM in assay [2], 6.1 µM in assay [3] and 8.5 µM in assay [4].
For `C=C1[C@H]2O[C@@H](O)[C@@H]3[C@](CCl)(O2)[C@@H](OC(C)=O)C[C@]13O`, in that order: over 10 µM, over 10 µM, over 10 µM and over 10 µM.
